Active and inactive are the calls of the source.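 How the source made its calls: active means compound blocking at least 90% of GSTO1 probe labeling in gels, or giving a GSTO1 band over fivefold background; inactive means the rest.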
Target: Glutathione S-transferase omega-1 (Homo sapiens) (UniProt P78417)
Test: GSTO1 target engagement in intact cells, late-stage follow-up, mechanism study for GSTO1 inhibitor project, cell-based, MDA-MB-435, competitive ABPP, click chemistry, fluorescence (AID 463093)
Conditions: MDA-MB-435 in situ competitive ABPP, gel fluorescence; for fold labeling / inhibition: stronger effect = higher value; for inhibition: in situ competitive ABPP
Procedure, shortened: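 dosing = 1, 0.5, 0.25 µM compound | material = MDA-MB-435 cells, in situ treatment | quantity = soluble proteome adjusted to 1 mg/mL protein | detection = SDS-PAGE in-gel fluorescence | times = compound on cells 1 h 37 °C, click labeling 1 h 25 °C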

Sequence of Glutathione S-transferase omega-1 (Homo sapiens) (P78417 whole entry, looked up): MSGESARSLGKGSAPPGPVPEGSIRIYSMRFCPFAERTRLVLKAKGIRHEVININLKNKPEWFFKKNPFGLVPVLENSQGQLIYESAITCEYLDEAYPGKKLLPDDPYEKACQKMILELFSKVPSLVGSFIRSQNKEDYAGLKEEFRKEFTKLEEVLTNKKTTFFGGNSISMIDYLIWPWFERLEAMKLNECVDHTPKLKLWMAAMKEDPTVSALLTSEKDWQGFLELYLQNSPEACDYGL

outcome (direct ABPP, click chemistry): active
fold labeling (direct ABPP, click chemistry, click labeling 0.25 uM, at 0.25 µM): > 5
fold labeling (direct ABPP, click chemistry, click labeling 0.5 uM, at 0.5 µM): > 5
fold labeling (direct ABPP, click chemistry, click labeling fold over background 1 uM, at 1 µM): > 5
inhibition (at 1 µM): 100%
inhibition (inhibition, at 0.25 µM): 99%
inhibition (inhibition, at 0.5 µM): 100%
Structure (SMILES): C#CCN(CCCN(C(=O)CCl)c1ccc([N+](=O)[O-])cc1)C(=O)C(F)(F)F

Reference: PubChem BioAssay AID463093 (The Scripps Research Institute Molecular Screening Center, 2010)
